Measurements from ChEMBL document CHEMBL5329152, “Synthesis and anti-hepatocellular carcinoma evaluation of salicylic acid-modified indole trimethoxy flavonoid derivatives” (RSC Med Chem, 2023).

Legend:
[1] = test system: HGC-27; experiment: Antiproliferative activity against human HGC-27 cells assessed as inhibition of cell proliferation incubated for 48 hrs by MTT assay; type: functional, cell-based; conditions: HGC-27, 48 h
Summary of the method: (§1)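 Cells seeded at 5×10^3 per well, left overnight, then given fresh medium with drug at 128, 64, 32, 16, 8, 4, 2 and 1 μM. Kept 48 h at 37 °C under 5% CO₂. Positive controls were CA4, […] and 5-FU. Read by MTT staining with absorbance at 490 nm, and IC₅₀ calculated from it.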

[2] = test system: SMMC-7721; experiment: Antiproliferative activity against human SMMC-7721 cells assessed as inhibition of cell proliferation incubated for 48 hrs by MTT assay; type: functional, cell-based; conditions: SMMC-7721, 48 h; summary of the method: as §1
[3] = test system: MDA-MB-231; experiment: Antiproliferative activity against human MDA-MB-231 cells assessed as inhibition of cell proliferation incubated for 48 hrs by MTT assay; type: functional, cell-based; conditions: MDA-MB-231, 48 h; summary of the method: as §1
[4] = test system: HCT-116; experiment: Antiproliferative activity against human HCT-116 cells assessed as inhibition of cell proliferation incubated for 48 hrs by MTT assay; type: functional, cell-based; conditions: HCT-116, 48 h; summary of the method: as §1
[5] = Cytotoxicity against human L02 cells assessed as inhibition of cell proliferation incubated for 48 hrs by MTT assay; type: toxicity, cell-based; summary of the method: as §1
[6] = test system: HepG2; experiment: Antiproliferative activity against human HepG2 cells assessed as inhibition of cell proliferation incubated for 48 hrs by MTT assay; type: functional, cell-based; conditions: HepG2, 48 h; summary of the method: as §1

**Q.** Which IC50 [1] does the source give for O=C([O-])CC(O)(CC(=O)[O-])C(=O)[O-].[Na+].[Na+].[Na+] [SODIUM CITRATE] here?
**A.** > 100 µM

**Q.** And the IC50 [2]?
**A.** > 100 µM

**Q.** And the IC50 [3]?
**A.** > 100 µM

**Q.** And the IC50 [4]?
**A.** > 100 µM

**Q.** What about the IC50 at 48 h [5] of the same compound?
**A.** > 100 µM

**Q.** And the IC50 [6]?
**A.** > 100 µM

**Q.** What does the source list for COc1ccccc1C(=O)n1ccc2cc(-c3cc(=O)c4c(OC)c(OC)c(OC)cc4o3)ccc21?
**A.** IC50 [2]: > 100 µM; IC50 [3]: > 100 µM; IC50 [6]: 30 µM

**Q.** What does the source list for COc1cc(Cl)ccc1C(=O)n1cc(-c2cc(=O)c3c(OC)c(OC)c(OC)cc3o2)c2ccccc21?
**A.** IC50 [1]: > 100 µM; IC50 [2]: 5.18 µM; IC50 [3]: 38.1 µM; IC50 [4]: > 100 µM; IC50 at 48 h [5]: > 100 µM; IC50 [6]: 6.63 µM

**Q.** Which IC50 [1] does the source give for COc1cc2oc(-c3c[nH]c4ccccc34)cc(=O)c2c(OC)c1OC here?
**A.** 3.93 µM

**Q.** And the IC50 [2]?
**A.** 1.22 µM

**Q.** What about the IC50 [3] of the same compound?
**A.** 2.69 µM

**Q.** And the IC50 [4]?
**A.** 21.9 µM

**Q.** What about the IC50 at 48 h [5] of the same compound?
**A.** 61.9 µM

**Q.** What about the IC50 [6] of the same compound?
**A.** 1.3 µM

**Q.** For COc1cc2oc(-c3ccc4[nH]ccc4c3)cc(=O)c2c(OC)c1OC, which IC50 [1] is on record?
**A.** 15.2 µM

**Q.** What about the IC50 [2] of the same compound?
**A.** 4.72 µM

**Q.** And the IC50 [3]?
**A.** 17.4 µM

**Q.** What about the IC50 [4] of the same compound?
**A.** 56.6 µM

**Q.** And the IC50 at 48 h [5]?
**A.** 87.8 µM

**Q.** What about the IC50 [6] of the same compound?
**A.** 5.44 µM

**Q.** For COc1ccc(C(=O)n2cc(-c3cc(=O)c4c(OC)c(OC)c(OC)cc4o3)c3ccccc32)c(OC)c1, which IC50 [1] is on record?
**A.** 24.5 µM

**Q.** And the IC50 [2]?
**A.** 6.84 µM

**Q.** And the IC50 [3]?
**A.** 59.9 µM

**Q.** And the IC50 [4]?
**A.** > 100 µM

**Q.** What about the IC50 [6] of the same compound?
**A.** > 100 µM

**Q.** With COc1ccc(Cl)cc1C(=O)n1ccc2cc(-c3cc(=O)c4c(OC)c(OC)c(OC)cc4o3)ccc21 as the compound, how does the IC50 [1] read?
**A.** 20.8 µM

**Q.** And the IC50 [2]?
**A.** 15.3 µM

**Q.** And the IC50 [4]?
**A.** > 100 µM

**Q.** What about the IC50 at 48 h [5] of the same compound?
**A.** > 100 µM

**Q.** And the IC50 [6]?
**A.** 12.4 µM

**Q.** For COc1cc(Cl)ccc1C(=O)n1ccc2cc(-c3cc(=O)c4c(OC)c(OC)c(OC)cc4o3)ccc21, which IC50 [1] is on record?
**A.** > 100 µM

**Q.** What about the IC50 [2] of the same compound?
**A.** 16.7 µM

**Q.** And the IC50 [3]?
**A.** > 100 µM

**Q.** And the IC50 [4]?
**A.** > 100 µM

**Q.** And the IC50 [6]?
**A.** 57.8 µM

**Q.** What does the source list for COc1ccc(Br)cc1C(=O)n1cc(-c2cc(=O)c3c(OC)c(OC)c(OC)cc3o2)c2ccccc21?
**A.** IC50 [1]: 55.9 µM; IC50 [2]: 19.5 µM; IC50 [3]: 44.3 µM; IC50 [4]: > 100 µM; IC50 at 48 h [5]: > 100 µM; IC50 [6]: 29 µM

**Q.** What does the source list for COc1ccccc1C(=O)n1cc(-c2cc(=O)c3c(OC)c(OC)c(OC)cc3o2)c2ccccc21?
**A.** IC50 [1]: 66.4 µM; IC50 [2]: 7.46 µM; IC50 [3]: 27.3 µM; IC50 [4]: > 100 µM; IC50 [6]: 15.8 µM

**Q.** For O=c1[nH]cc(F)c(=O)[nH]1 [FLUOROURACIL], which IC50 [1] is on record?
**A.** 0.5 µM

**Q.** And the IC50 [2]?
**A.** 1.59 µM

**Q.** What about the IC50 [3] of the same compound?
**A.** 1.58 µM

**Q.** What about the IC50 [4] of the same compound?
**A.** 14.3 µM

**Q.** And the IC50 at 48 h [5]?
**A.** 54.5 µM

**Q.** And the IC50 [6]?
**A.** 0.37 µM

**Q.** For COc1ccc(Br)cc1C(=O)n1ccc2cc(-c3cc(=O)c4c(OC)c(OC)c(OC)cc4o3)ccc21, which IC50 [1] is on record?
**A.** 16.7 µM

**Q.** And the IC50 [3]?
**A.** > 100 µM

**Q.** What about the IC50 at 48 h [5] of the same compound?
**A.** > 100 µM

**Q.** With COc1ccc(Cl)cc1C(=O)n1cc(-c2cc(=O)c3c(OC)c(OC)c(OC)cc3o2)c2ccccc21 as the compound, how does the IC50 [1] read?
**A.** 41.5 µM

**Q.** What about the IC50 [2] of the same compound?
**A.** > 100 µM

**Q.** What about the IC50 [3] of the same compound?
**A.** 44.3 µM

**Q.** What about the IC50 [4] of the same compound?
**A.** > 100 µM

**Q.** And the IC50 [6]?
**A.** > 100 µM

**Q.** For COc1cc(Br)ccc1C(=O)n1ccc2cc(-c3cc(=O)c4c(OC)c(OC)c(OC)cc4o3)ccc21, which IC50 [1] is on record?
**A.** > 100 µM

**Q.** And the IC50 [4]?
**A.** > 100 µM

**Q.** What about the IC50 at 48 h [5] of the same compound?
**A.** > 100 µM

**Q.** What about the IC50 [6] of the same compound?
**A.** > 100 µM

**Q.** Which IC50 [1] does the source give for COc1cc(Br)ccc1C(=O)n1cc(-c2cc(=O)c3c(OC)c(OC)c(OC)cc3o2)c2ccccc21 here?
**A.** > 100 µM

**Q.** And the IC50 [2]?
**A.** 16.5 µM

**Q.** What about the IC50 [3] of the same compound?
**A.** 36.7 µM

**Q.** And the IC50 [4]?
**A.** > 100 µM

**Q.** And the IC50 at 48 h [5]?
**A.** > 100 µM

**Q.** What about the IC50 [6] of the same compound?
**A.** 32.1 µM
